In the array DNA melting data of Ke et al. (doi:10.1101/2024.01.08.574731):

Key:
[1] = melting temperature; fluorescence melt of hairpins on a sequencing array, two-state fit, raised by 9.35 °C to match UV melts; settings: sodium 0.088 M
Method in brief: (§1)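 Hairpins were imaged by Cy3 fluorescence on a sequenced MiSeq flow cell with annealed Cy3 and quencher oligos, in 50 mM Na-HEPES pH 8.0, 25 mM NaCl, in 2.5 °C steps up to 60 °C. Bootstrapped two-state fits of normalised signals gave melting temperature and folding enthalpy. Four replicates were combined by inverse variance, and fitted temperatures were raised by 9.35 °C to match UV melts.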

[2] = folding enthalpy; higher = less favourable; fluorescence melt of hairpins on a sequencing array, two-state fit; settings: sodium 0.088 M
Method in brief: as §1

| Sequence | Tm [1] [°C] | folding enthalpy [2] [kcal/mol] |
| --- | --- | --- |
| GATCCTAAAGAGGATC ((((((....)))))) | 46.1 | -31.3 |
| GATCGTTAGGACGATC ((((((....)))))) | 55.2 | -37.9 |
| GCAAGCGAAAGCTGTTGC ((((((....)))..))) | 45.9 | -15.7 |
| GATCACGGAAGTGATC ((((((....)))))) | 68.9 | -29.3 |
| GATTGGAAACAATC (((((....))))) | 40.5 | -23.6 |
| GAAAGGGGAAACCCTTTC (((((((....))))))) | 54.8 | -47 |
| GATCATTAAAATGATC ((((((....)))))) | 45.2 | -29.5 |
| GATCAGCCTGCTGATC ((((((....)))))) | 64.1 | -41.5 |
| GGTAGCGGAAACGCCACC (((.(((....))).))) | 48.3 | -24.8 |
| GCGGCGCCCGC ((((...)))) | 60.9 | -15.9 |
| GCTTCCGAAAGGACCAGC ((((((....)))..))) | 31.2 | -14.2 |
| GCGACGCGAAAGCTCCGC (((..((....))..))) | 50.6 | -20.2 |
| GGCGGGGGAAACCCCGTC (.(((((....))))).) | 65.1 | -22.7 |
| GCCGTCGAAAGACAAGGC ((((((....)))..))) | 55.2 | -32.8 |
| GGTGAACCGAAAGGTACC (((..(((....)))))) | 37.8 | -18 |
| GTGTGGGAAACCACAC ((((((....)))))) | 63.4 | -39.2 |
| GAGTTAGCGAAAGCTCTC (((..(((....)))))) | 35.1 | -11.5 |
| GGTGGCACGAAAGTGACC (((..(((....)))))) | 45.6 | -15.5 |
| GATCCTCACGAGGATC ((((((....)))))) | 54.8 | -43.3 |
| GGCCGCCCGAAAGGGGCC (((..(((....)))))) | 62 | -15 |
| GATTCCGAAAGGATCATC ((((((....)))..))) | 29.6 | -17 |
| GGCATCGAAAGATGAGCC ((((((....)))..))) | 44.1 | -17 |
| CGATTCCGGAAACGGTCG (((..(((....)))))) | 36.2 | -27.7 |
| CGTCAGAAATGACG (((((....))))) | 51.6 | -24.5 |

| Sequence | Tm [1] [°C] | folding enthalpy [2] [kcal/mol] |
| --- | --- | --- |
| GTCGTACCGAAAGGTGAC (((..(((....)))))) | 42.8 | -18.6 |
| CGTACGAAAGTACG (((((....))))) | 68.9 | -26.7 |
| GCGATCGAAAGATTCGC ((((((....))).))) | 53.5 | -45.1 |
| GATGCAGGAAACTACATC ((((.((....)).)))) | 36.4 | -30.7 |
| GCGGGGCGAAAGCTCTGC ((.(.((....)).).)) | 61.9 | -21.9 |
| GATCCTTTGGAGGATC ((((((....)))))) | 53.3 | -39.5 |
| GTGCATTCGAAAGAACAC (((..(((....)))))) | 23.8 | -7.63 |
| GCTGAACGAAAGTTAGC (((.(((....)))))) | 44.1 | -26 |
| GATCACATGGTGATC ((((((...)))))) | 61.1 | -37 |
| GTGTGGGGAAACCCACGC (.(((((....))))).) | 58.8 | -14.2 |
| GGCTTGGGAAACTAGGCC (((.(.(....).).))) | 39.4 | -28.4 |
| GATCAAGGTATTGATC ((((((....)))))) | 48.7 | -35.2 |
| GTCCGCGAAAGCGACGAC ((((((....)))..))) | 57.6 | -14 |
| GATCCATGGTTGGATC ((((((....)))))) | 51.3 | -42.8 |
| GCCTTGGGAAACCAAGGC (((((((....))))))) | 68.8 | -44.1 |
| GTCGAGCGAAAGCTAGAC (((.(((....))).))) | 60.5 | -33.5 |
| GATCGTACAAACGATC ((((((....)))))) | 52.6 | -40.2 |
| GATCATGCTGATGATC ((((((....)))))) | 47.3 | -38.5 |
| GCTGCTCGAAAGAGGAGC (((.(((....))).))) | 59.6 | -38.9 |
| GATCGGAGGCCCGATC ((((((....)))))) | 56.4 | -34.1 |
| CGCTCGGAAACGAAGGCG ((((((....)))..))) | 44.7 | -29.6 |
| GGATCGGGAAACCGGTTC (.(.(((....))).).) | 38.2 | -20.1 |
| GGACTAGGAAACTAGTCC (((((((....))))))) | 61.5 | -44 |
| GGTGAGGCGAAAGCCACC (((..(((....)))))) | 51.7 | -16.1 |

| Sequence | Tm [1] [°C] | folding enthalpy [2] [kcal/mol] |
| --- | --- | --- |
| GCGTTAGACGC ((((...)))) | 51.3 | -18.1 |
| GACTTGCGAAAGCAGGTC (((.(((....))).))) | 60 | -34.6 |
| GCGACCGGAAACGGCCAC (.(.(((....))).).) | 32.5 | -14.4 |
| GTGAACGAAAGTTTCAC ((((((....))).))) | 47.9 | -22 |
| GATCTATTGGTAGATC ((((((....)))))) | 44.2 | -30.4 |
| GCTCAGCGAAAGCTCGGC ((..(((....)))..)) | 39.5 | -14.5 |
| GCCCACGAAAGTGGTGGC ((((((....)))..))) | 55.4 | -13.8 |
| GGGTCCGAAAGGATCCC ((((((....))).))) | 60.1 | -31.5 |
| GGTCAGGCGAAAGCCACC (((..(((....)))))) | 35.6 | -11.2 |
| GATTCCGAAAGGAGATC ((((((....))).))) | 33.7 | -21.3 |
| GAGATACCGAAAGGTCTC (((..(((....)))))) | 34.3 | -15.6 |
| GTCGACCCGAAAGGGGAC (((..(((....)))))) | 40 | -13.4 |
| GGGGTAACGAAAGTTCCC (((..(((....)))))) | 49.9 | -23.8 |
| GATGAAGAAATTCATC ((((((....)))))) | 43.3 | -24.9 |
| GTAATGGCGAAAGCCTAC (((..(((....)))))) | 31.3 | -7.82 |
| GAGTGCCGAAAGGCCTC (((.(((....)))))) | 56.8 | -17.7 |
| TGGGAGAAATCCCA (((((....))))) | 40.7 | -19.5 |
| GGCGTGGGAAACCACACC ((.((((....)))).)) | 50.5 | -35.3 |
| GATCCGTATTCGGATC ((((((....)))))) | 58.7 | -39.5 |
| GAGTACGAAAGTATACTC ((((((....)))..))) | 34.4 | -19.7 |
| GATCGTTAGTACGATC ((((((....)))))) | 53.2 | -47.3 |
| GCAAACACGAAAGTGTGC (((..(((....)))))) | 48.6 | -15.4 |
| GCGTGGCGAAAGCTCCGC (((..((....))..))) | 54.8 | -22.1 |
| GCGTTCAGACGC ((((....)))) | 53.6 | -23.8 |

| Sequence | Tm [1] [°C] | folding enthalpy [2] [kcal/mol] |
| --- | --- | --- |
| GAACGCGAAAGCGTTTTC ((((((....)))..))) | 56.6 | -11.6 |
| GACCCTGGAAACAGAGTC (((.(((....))).))) | 36.6 | -29.5 |
| GATACCGAAAGGTTAATC ((((((....)))..))) | 25.3 | -11.1 |
| GGTGACTCGAAAGAGACC (((..(((....)))))) | 33 | -16.5 |
| GCATTCGAAAGAATGC ((((((....)))))) | 69.2 | -28.3 |
| GGGTGGGGAAACTCACCC (((((.(....).))))) | 55.4 | -49.8 |
| GAGTTAGGAAACTAACCC (.(((((....))))).) | 30.4 | -17.4 |
| GAATGCGAAAGCACTTTC ((((((....)))..))) | 28.9 | -10.4 |
| GGTATGGGAAACCGTACC ((((.((....)).)))) | 50.5 | -38.5 |
| GTGAAGGGAAACCTTTGC (..((((....))))..) | 31.7 | -20.1 |
| GATCAGTGCCTGATC ((((((...)))))) | 49 | -22.5 |
| GACCACGAAAGTGCGGTC ((((((....)))..))) | 43.2 | -19.3 |
| GCAACGCGAAAGCACTGC (((..((....))..))) | 41.4 | -11.4 |
| GACATCGGAAACGATGCC (.(((((....))))).) | 44.9 | -12.5 |
| GCTGCAGGAAACCACAGC ((((..(....)..)))) | 37 | -24.9 |
| GATTACGAAAGTAAGATC ((((((....)))..))) | 39 | -16.2 |
| GTGTTTGCGAAAGCACAC (((..(((....)))))) | 45.9 | -20.2 |
| GTCAAGCCGAAAGGCGAC (((..(((....)))))) | 45.1 | -12.2 |
| GACAAGGAAACTTGTC ((((((....)))))) | 51.8 | -43.8 |
| GTGGGGGGAAACCCTCAC (((.(((....))).))) | 52.6 | -30.3 |
| GTGTGCGAAAGCAAACAC ((((((....)))..))) | 51.7 | -24.1 |
